Experimental data reported in ChEMBL document CHEMBL3763137, “Design and synthesis of novel 4'-demethyl-4-deoxypodophyllotoxin derivatives as potential anticancer agents” (Bioorg Med Chem Lett, 2016).
Activity calls are given as the source filed them. The calls are words filed in the database; no cut-off is given here.

Columns and labels:
[1] = Antiproliferative activity against human HCT116 cells after 48 hrs by MTT assay; assay type: functional, cell-based; settings: HCT-116, 48 h
In short: (§1)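 Human cancer cells (HCT-116, HepG2 or MGC-803) incubated with compound for 48 h. Viability read by MTT assay. IC50 taken from dose-response curves. Mean ± SD of three separate assays.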

HepG2 [2] = test: Antiproliferative activity against human HepG2 cells after 48 hrs by MTT assay; assay type: functional, cell-based; settings: HepG2, 48 h; in short: as §1
[3] = Antiproliferative activity against human MGC803 cells after 48 hrs by MTT assay; assay type: functional, cell-based; settings: MGC-803, 48 h; in short: as §1
[4] = Cell cycle arrest in human MGC803 cells assessed as accumulation at G0/G1 phase at 10 uM after 24 hrs by propidium iodide staining based flow cytometric analysis (reference value: 77.59 %); assay type: functional; settings: MGC-803
In short: (§2)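 MGC-803 cells were exposed for 24 h to 0 (untreated), 10, 20 or 40 µM. The percentage of cells in each cell-cycle phase was measured by flow cytometry. Values are mean ± SD of three independent experiments, with P compared to control.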

[5] = Cell cycle arrest in human MGC803 cells assessed as accumulation at S phase at 10 uM after 24 hrs by propidium iodide staining based flow cytometric analysis (reference value: 20.52 %); assay type: functional; settings: MGC-803; in short: as §2
[6] = Cell cycle arrest in human MGC803 cells assessed as accumulation at G2/M phase at 10 uM after 24 hrs by propidium iodide staining based flow cytometric analysis (reference value: 1.89 %); assay type: functional; settings: MGC-803; in short: as §2
[7] = Cell cycle arrest in human MGC803 cells assessed as accumulation at G0/G1 phase at 20 uM after 24 hrs by propidium iodide staining based flow cytometric analysis (reference value: 77.59 %); assay type: functional; settings: MGC-803; in short: as §2
[8] = Cell cycle arrest in human MGC803 cells assessed as accumulation at S phase at 20 uM after 24 hrs by propidium iodide staining based flow cytometric analysis (reference value: 20.52 %); assay type: functional; settings: MGC-803; in short: as §2
[9] = Cell cycle arrest in human MGC803 cells assessed as accumulation at G2/M phase at 20 uM after 24 hrs by propidium iodide staining based flow cytometric analysis (reference value: 1.89 %); assay type: functional; settings: MGC-803; in short: as §2
[10] = Cell cycle arrest in human MGC803 cells assessed as accumulation at G0/G1 phase at 40 uM after 24 hrs by propidium iodide staining based flow cytometric analysis (reference value: 77.59 %); assay type: functional; settings: MGC-803; in short: as §2
[11] = Cell cycle arrest in human MGC803 cells assessed as accumulation at S phase at 40 uM after 24 hrs by propidium iodide staining based flow cytometric analysis (reference value: 20.52 %); assay type: functional; settings: MGC-803; in short: as §2
[12] = Cell cycle arrest in human MGC803 cells assessed as accumulation at G2/M phase at 40 uM after 24 hrs by propidium iodide staining based flow cytometric analysis (reference value: 1.89 %); assay type: functional; settings: MGC-803; in short: as §2
[13] = Cell cycle arrest in human MGC803 cells assessed as accumulation at G2/M phase after 24 hrs by propidium iodide staining based flow cytometric analysis; assay type: functional; settings: MGC-803; in short: as §2
[14] = Downregulation of cyclin A expression in human MGC803 cells after 24 hrs by Western blot analysis; assay type: functional, cell-based; settings: MGC-803
In short: (§3)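 MGC-803 cells were incubated for 24 h at 0, 10, 20 or 40 µM. Levels of cyclin A, cyclin B, CDK1, cdc25c and p21 were detected by Western blot with specific antibodies, with P compared to 0 µM.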

[15] = Downregulation of cyclin B expression in human MGC803 cells after 24 hrs by Western blot analysis; assay type: functional, cell-based; settings: MGC-803; in short: as §3
[16] = Downregulation of CDK1 expression in human MGC803 cells after 24 hrs by Western blot analysis; assay type: functional, cell-based; settings: MGC-803; in short: as §3
[17] = Downregulation of CDK2 expression in human MGC803 cells at 10 to 40 uM after 24 hrs by Western blot analysis; assay type: functional, cell-based; settings: MGC-803
[18] = Downregulation of cdc25c expression in human MGC803 cells at 10 to 40 uM after 24 hrs by Western blot analysis; assay type: functional, cell-based; settings: MGC-803; in short: as §3
[19] = Upregulation of p21 expression in human MGC803 cells at 10 to 40 uM after 24 hrs by Western blot analysis; assay type: functional, cell-based; settings: MGC-803; in short: as §3
Mus musculus [20] = test: Toxicity in ICR mouse xenografted with human HepG2 cells assessed as body weight at 1 mg/kg, iv administered every 2 days measured on day 1 (reference value: 21 +/- 0.89 g); assay type: organism-based; settings: in vivo, 48 h
Mus musculus [21] = test: Toxicity in ICR mouse xenografted with human HepG2 cells assessed as body weight at 2 mg/kg, iv administered every 2 days measured on day 1 (reference value: 21 +/- 0.89 g); assay type: organism-based; settings: in vivo, 48 h
Mus musculus [22] = test: Toxicity in ICR mouse xenografted with human HepG2 cells assessed as body weight at 4 mg/kg, iv administered every 2 days measured on day 1 (reference value: 21 +/- 0.89 g); assay type: organism-based; settings: in vivo, 48 h
Mus musculus [23] = test: Toxicity in ICR mouse xenografted with HepG2 cells assessed as body weight at 1 mg/kg, iv administered every 2 days measured on day 14 (reference value: 30.10 +/- 2.39 g); assay type: organism-based; settings: in vivo, 48 h
Mus musculus [24] = test: Toxicity in ICR mouse xenografted with HepG2 cells assessed as body weight at 2 mg/kg, iv administered every 2 days measured on day 14 (reference value: 30.10 +/- 2.39 g); assay type: organism-based; settings: in vivo, 48 h
Mus musculus [25] = test: Toxicity in ICR mouse xenografted with HepG2 cells assessed as body weight at 4 mg/kg, iv administered every 2 days measured on day 14 (reference value: 30.10 +/- 2.39 g); assay type: organism-based; settings: in vivo, 48 h
HepG2 [26] = test: Antitumor activity against human HepG2 cells xenografted in ICR mouse assessed as tumor growth inhibition at 4 mg/kg, iv administered every 2 days measured after 14 days relative to control; assay type: functional; settings: read-out: TGI
In short: (§4)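 HepG2 xenografts established in ICR mice, then randomized into four groups (n = 10 each). Compound given intravenously every two days; control group received vehicle at 0.4 mL/mouse. Tumors weighed after two weeks (day 14); inhibitory ratio calculated versus vehicle control. Body weights recorded on days 1 and 14.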

HepG2 [27] = test: Antitumor activity against human HepG2 cells xenografted in ICR mouse assessed as tumor growth inhibition at 1 mg/kg, iv administered every 2 days measured after 14 days relative to control; assay type: functional; settings: read-out: TGI; in short: as §4
HepG2 [28] = test: Antitumor activity against human HepG2 cells xenografted in ICR mouse assessed as tumor growth inhibition at 2 mg/kg, iv administered every 2 days measured after 14 days relative to control; assay type: functional; settings: read-out: TGI; in short: as §4
[29] = Cell cycle arrest in human MGC803 cells assessed as decrease in cell level at G1 phase after 24 hrs by propidium iodide staining based flow cytometric analysis; assay type: functional; settings: MGC-803; in short: as §2
HepG2 [30] = test: Antitumor activity against human HepG2 cells xenografted in iv dosed ICR mouse assessed as tumor retardation effect administered every 2 days measured after 14 days; assay type: functional, organism-based

Q: With COc1cc([C@@H]2c3cc4c(cc3C[C@H]3COC(=O)[C@@H]32)OCO4)cc(OC)c1OCC(=O)Nc1ccccc1[N+](=O)[O-] as the compound, how does the IC50 [1] read?
A: > 10 µM

Q: What about the IC50 (HepG2 [2]) of the same compound?
A: > 10 µM

Q: And the IC50 [3]?
A: > 10 µM

Q: Which IC50 [1] does the source give for COc1cc([C@@H]2c3cc4c(cc3C[C@H]3COC(=O)[C@@H]32)OCO4)cc(OC)c1OCC(=O)Nc1ccccc1Cl here?
A: > 10 µM

Q: What about the IC50 (HepG2 [2]) of the same compound?
A: > 10 µM

Q: And the IC50 [3]?
A: > 10 µM

Q: Which results are given for COc1cc([C@@H]2c3cc4c(cc3C[C@H]3COC(=O)[C@@H]32)OCO4)cc(OC)c1OCC(=O)Nc1cccc(F)c1?
A: IC50 [1]: > 10 µM; IC50 (HepG2 [2]): > 10 µM; IC50 [3]: > 10 µM

Q: For COc1cc([C@@H]2c3cc4c(cc3C[C@H]3COC(=O)[C@@H]32)OCO4)cc(OC)c1OCC(=O)Nc1ccccc1C, which IC50 [1] is on record?
A: > 10 µM

Q: What about the IC50 (HepG2 [2]) of the same compound?
A: 7.8 µM

Q: And the IC50 [3]?
A: 4.05 µM

Q: With COc1cc([C@@H]2c3cc4c(cc3C[C@H]3COC(=O)[C@@H]32)OCO4)cc(OC)c1OCC(=O)Nc1ccccc1 as the compound, how does the IC50 [1] read?
A: > 10 µM

Q: And the IC50 (HepG2 [2])?
A: > 10 µM

Q: What about the IC50 [3] of the same compound?
A: 2.54 µM

Q: With COc1cc([C@@H]2c3cc4c(cc3C[C@H]3COC(=O)[C@@H]32)OCO4)cc(OC)c1OCC(=O)Nc1ccccc1F as the compound, how does the IC50 [1] read?
A: 2.2 µM

Q: And the IC50 (HepG2 [2])?
A: 1.08 µM

Q: And the IC50 [3]?
A: 0.22 µM

Q: What about the Activity [4] of the same compound?
A: 41.9%

Q: What about the Activity [5] of the same compound?
A: 50.8%

Q: What about the Activity [6] of the same compound?
A: 7.29%

Q: And the Activity [7]?
A: 7.22%

Q: What about the Activity [8] of the same compound?
A: 20.5%

Q: And the Activity [9]?
A: 72.3%

Q: What about the Activity [10] of the same compound?
A: 1.8%

Q: What about the Activity [11] of the same compound?
A: 22.7%

Q: What about the Activity [12] of the same compound?
A: 75.5%

Q: And the Activity [13]?
A: Dose-dependent effect

Q: What about the Activity [14] of the same compound?
A: Dose-dependent effect

Q: And the Activity [15]?
A: Dose-dependent effect

Q: And the Activity [16]?
A: Dose-dependent effect

Q: What about the Activity [17] of the same compound?
A: inactive

Q: And the Activity [18]?
A: Active

Q: And the Activity [19]?
A: Active

Q: What about the Activity (Mus musculus [20]) of the same compound?
A: 20.82 g

Q: What about the Activity (Mus musculus [21]) of the same compound?
A: 20.91 g

Q: What about the Activity (Mus musculus [22]) of the same compound?
A: 21.3 g

Q: And the Activity (Mus musculus [23])?
A: 29.09 g

Q: And the Activity (Mus musculus [24])?
A: 28.36 g

Q: And the Activity (Mus musculus [25])?
A: 27.2 g

Q: What about the inhibition in vivo at 4 mg/kg (HepG2 [26]) of the same compound?
A: 45.6%

Q: What about the inhibition in vivo at 1 mg/kg (HepG2 [27]) of the same compound?
A: 6.09%

Q: What about the inhibition in vivo at 2 mg/kg (HepG2 [28]) of the same compound?
A: 26.6%

Q: What about the Activity [29] of the same compound?
A: Dose-dependent effect

Q: What about the Activity (HepG2 [30]) of the same compound?
A: Dose-dependent effect

Q: With COc1cc([C@@H]2c3cc4c(cc3C[C@H]3COC(=O)[C@@H]32)OCO4)cc(OC)c1OCC(=O)Nc1cccc([N+](=O)[O-])c1 as the compound, how does the IC50 [1] read?
A: 3.2 µM

Q: What about the IC50 (HepG2 [2]) of the same compound?
A: > 10 µM

Q: What about the IC50 [3] of the same compound?
A: 2.82 µM

Q: Which results are given for COc1cc([C@@H]2c3cc4c(cc3[C@@H](O[C@@H]3O[C@@H]5CO[C@@H](C)O[C@H]5[C@H](O)[C@H]3O)[C@H]3COC(=O)[C@H]23)OCO4)cc(OC)c1O [ETOPOSIDE]?
A: IC50 [1]: 1.7 µM; IC50 (HepG2 [2]): 5.62 µM; IC50 [3]: > 10 µM

Q: Which IC50 [1] does the source give for COc1cc([C@@H]2c3cc4c(cc3C[C@H]3COC(=O)[C@@H]32)OCO4)cc(OC)c1OCC(=O)Nc1c(C)cccc1Cl here?
A: > 10 µM

Q: And the IC50 (HepG2 [2])?
A: > 10 µM

Q: And the IC50 [3]?
A: 6.16 µM

Q: With COc1cc([C@@H]2c3cc4c(cc3C[C@H]3COC(=O)[C@@H]32)OCO4)cc(OC)c1OCC(=O)Nc1cccc(Cl)c1 as the compound, how does the IC50 [1] read?
A: 2.68 µM

Q: And the IC50 (HepG2 [2])?
A: 2.97 µM

Q: And the IC50 [3]?
A: 1.24 µM

Q: With COc1ccc(NC(=O)COc2c(OC)cc([C@@H]3c4cc5c(cc4C[C@H]4COC(=O)[C@@H]43)OCO5)cc2OC)cc1 as the compound, how does the IC50 [1] read?
A: > 10 µM

Q: What about the IC50 (HepG2 [2]) of the same compound?
A: > 10 µM

Q: What about the IC50 [3] of the same compound?
A: > 10 µM
